From PubChem BioAssay
In the library only some 8.9% were active in any assay of this set; here they are far more common.
Lmaj promast: Leishmania major promastigote growth inhibition | Leishmania major promastigotes, resazurin fluorescence viability | inhibition, % at 10 µM | hit rate 9% among 200,000; in the data active = inhibition above about 50%;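 note: promastigotes grown with compound for 44 hours at 28 °C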
MT stabilizer: stabilizes microtubules in HeLa cells; HeLa tubulin immunostaining HCS, 24 h; share of cells brighter than vehicle mean+2SD; % tubulin-high responders, % at 10 µM; hit rate 0.83% among 200,000;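 active = plate Z-score above 3 for both tubulin-high and condensed-nucleus cell shares, with cell loss under 80%, at 10 µM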;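 note: anti alpha tubulin signal scored within the nucleus-defined area of each cell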
HSV replic up: increases HSV replication in cells. AID 1956. HSV replication augmentation in cells, fold increase. hit rate 0.005% among 220,000. maximum fold increase; in the data active = maximum fold increase above about 1.5; tested in PC3 cells
Dynein cargo inh: dynein cargo transport inhibition | 3617.4 mouse cells, GR-EGFP nuclear translocation imaging; test concentration mostly 20 µM; stimulated with dexamethasone, 1 µM; stronger effect = lower value | z-score, hits read low | hit rate 0.47% among 220,000 | AID 1381;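 active = plate z-score of nuclear minus cytoplasmic receptor signal below a set negative limit, without overly bright fluorescence or cell loss, cut at about -3.5 in these data, passing the limit was not always enough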;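 note: z-score of nuclear minus cytoplasmic ring GR-EGFP intensity difference per well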
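Buffer or medium: tet-free, stripped-serum medium; reagent: dexamethasone at 1.0 µM final, 30 min; incubation: 48 h induction, 1 h compound, 30 min dex at 37 °C; measured by: formaldehyde fixation, Hoechst nuclear stain, 10x automated fluorescence imaging; read-out: nuclear-to-cytoplasmic GR-EGFP distribution per well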
bCat nuc transl: modulators of beta-catenin nuclear translocation | HeLa beta-catenin nuclear translocation, immunofluorescence imaging | nuclear translocation activity, % at 5 µM | hit rate 0.3% among 190,000;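 active = nuclear translocation activity above 50% at 5 µM, with a well cell count of 50 or more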;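 note: per-cell ratio of nuclear to cytoplasmic median beta-catenin stain intensity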
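Assay system: human HeLa cells, native beta-catenin; doses: 5 µM primary, 0.02–20 µM confirmation; incubation: compound treatment 24 h, 37°C, 5% CO2; technique: fluorescence imaging of beta-catenin antibody stain plus DAPI; measure: % activation, nuclear-to-cytoplasmic median beta-catenin signal ratio per cell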
Large screens that a line does not name were inactive.

O=[N+]([O-])c1ccc(/C=N/Nc2nc(N3CCCC3)nc(N3CCCC3)n2)o1	Lmaj promast 99
CCCc1sc(N/N=C/c2ccccn2)nc1-c1ccc(Br)cc1	Lmaj promast 97
O=S(=O)(c1ccc2nc(-c3ccccc3)[nH]c2c1)N1CCN(c2ccc(Cl)cc2)CC1	MT stabilizer 16.0
OC(COCc1ccc(Cl)cc1)CN1CCN(CC(O)COCc2ccc(Cl)cc2)CC1 (stereo not given)	Lmaj promast 100
O=c1[nH][nH]c(-c2ccccc2O)c1C(C[N+](=O)[O-])c1ccc(Cl)cc1Cl (stereo not given)	Lmaj promast 98
N#Cc1cc(-c2ccccc2)oc1NC(=O)c1ccccc1	MT stabilizer 44.0
Cc1ccc(NC(=O)CSC(N)=O)cc1Cl	none
CCCOc1ccc(/C=N/NC(=O)C(C)Sc2ccccn2)cc1OCC (stereo not given)	none
O=C1c2ccccc2NC(c2c(Cl)cccc2Cl)N1Cc1ccccc1 (stereo not given)	Lmaj promast 55.8
C=CC(=O)N1c2ccccc2Sc2ccc(NC(=O)OCC)cc21	none (no result: bCat nuc transl)
CC(=O)Nc1ccc(S(=O)(=O)Nc2nc3ccccc3nc2N2CCc3ccccc3C2)cc1	Lmaj promast 85
COc1ccc(Cl)cc1C(=O)Nc1ccc(NC(=O)c2ccco2)cc1	none
Cc1c(Cl)cccc1NC(=S)N(CCCN1CCOCC1)Cc1cccs1	none
CCCCC(=O)Nc1nc2ccc3nc(C)sc3c2s1	none
Brc1ccccc1OCCCCCN1CCOCC1	Lmaj promast 93
O=C(c1ccc(Br)cc1)c1cc([N+](=O)[O-])ccc1N1CCCCC1	MT stabilizer 17, bCat nuc transl 63
Cn1c2ccccc2c(=O)c2c(=O)n(-c3ccccc3)c(C3CCCCC3)nc21	Lmaj promast 65
CCc1ccc2[nH]c(=O)c(CN(CCN(CC)CC)C(=O)Nc3ccccc3OC)cc2c1	none
COC(=O)c1ccc(Cc2ccc(C(=O)OC)o2)o1	none
CN1c2ccccc2C(O)=C(C(=S)Nc2ccc(Cl)cc2)S1(=O)=O	none
CNC(=O)c1ccc(OCc2ccccc2)c(OC)c1	none (no result: bCat nuc transl)
COC(=O)c1sc2ccccc2c1NC(=O)c1ccc(S(=O)(=O)N2CCCC(C)C2)cc1 (stereo not given)	none
CC1CCCN(CC(=O)Nc2ccc(S(=O)(=O)N3CCCCC3)cc2)C1 (stereo not given)	Lmaj promast 92
O=C(N/C(=C\c1cccs1)C(=O)N1CCCCCC1)c1ccccc1	none
COc1ccccc1-c1nc(C#N)c(N2CCC(Cc3ccccc3)CC2)o1	none
N#C/C(=C/c1cccs1)c1nc2ccccc2[nH]1	Lmaj promast 85 (no result: bCat nuc transl)
CN=C1SC(CC(=O)Nc2ccccc2F)C(=O)N1C (stereo not given)	none
Cc1ccc(C(=O)NCCn2cc(SCC(=O)Nc3nnc(C)s3)c3ccccc32)cc1	none (no result: bCat nuc transl)
Fc1ccc(C(c2nnnn2C2CCCC2)N2CCN(Cc3ccccc3)CC2)cc1 (stereo not given)	none
Cc1ccc(N/C=C2\C(=O)C3(C)CCC2C3(C)C)cc1C (stereo not given)	none (no result: bCat nuc transl)
Cc1cc(NC(=O)c2ccc(S(=O)(=O)N3CCOCC3)cc2)no1	Lmaj promast 54
Clc1ccc2oc(-c3ccccc3)cc(=NCCCN3CCOCC3)c2c1	Lmaj promast 99
CCOc1ncccc1C(=O)OCC(=O)Nc1ccc(C)c(S(=O)(=O)N(C)C)c1	none
Cc1cc(C)cc(NC(=O)N2CCCC2C(=O)Nc2ccc(-n3cnnn3)cc2)c1 (stereo not given)	none
Oc1ccc(/C=N/NC(=S)Nc2cccnc2)c(O)c1	Lmaj promast 84
COc1ccc(OC)c(NC(=O)C2CCN(S(C)(=O)=O)CC2)c1	none (no result: bCat nuc transl)
Cc1ccc(NC(=S)N(CCCN2CCC(C)CC2)Cc2ccco2)cc1C	Lmaj promast 82
O=C1CS/C(=N/N=C\c2ccn[nH]2)N1	none (no result: Lmaj promast, MT stabilizer)
CCN1CCN(c2nc(-c3cccnc3)nc3ccccc23)CC1	Lmaj promast 54 (no result: bCat nuc transl)
CCSC1=N/C(=C\c2ccccc2)C(=O)N1c1ccc(OC)cc1	none (no result: bCat nuc transl)
CCCCCCNCc1ccc(Br)cc1	Lmaj promast 86.1
CN1c2ccccc2C(C)(C)C12C=Nc1c(ccc3ccccc13)O2 (stereo not given)	none
CCS(=O)(=O)N1Cc2ccccc2CC1C(=O)Nc1nc2ccc(C)cc2s1 (stereo not given)	Lmaj promast 92.4
C=CCN(CC=C)CCOc1cccc(Oc2ccccc2)c1	Lmaj promast 97
